Values after ≈ are worked out from the molar mass of the structure shown.
Columns and labels:
[1] = tested on: Mycobacterium tuberculosis; experiment: Antimycobacterial activity against Mycobacterium tuberculosis H37Rv ATCC 27294 at 100 ug/ml after 7 days by microplate Alamar blue assay relative to control; type: functional; conditions: H37Rv ATCC 27294, 168 h
Outline: (§1)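 Cycle 1 HTS MABA: M. tuberculosis H37Rv ATCC 27294 in 7H12 broth, 384-well, final 1% DMSO. Ten twofold dilutions, typically 100 to 0.195 µg/mL. Amikacin controls at 0.17 and 3.20 µM; the high level serves as background for percent inhibition. 7 days at 37 °C, ~95% humidity. Fluorescence read at 535 nm excitation / 590 nm emission.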

[2] = tested on: Mycobacterium tuberculosis; experiment: Antimycobacterial activity against Mycobacterium tuberculosis H37Rv ATCC 27294 after 7 days by broth microdilution assay; type: functional; conditions: H37Rv ATCC 27294, 168 h; outline: as §1
[3] = tested on: Mycobacterium tuberculosis; experiment: Antimycobacterial activity against Mycobacterium tuberculosis H37Rv ATCC 27294 at 50 ug/ml after 7 days by microplate Alamar blue assay relative to control; type: functional; conditions: H37Rv ATCC 27294, 168 h; outline: as §1
[4] = tested on: Mycobacterium tuberculosis; experiment: Antimycobacterial activity against Mycobacterium tuberculosis H37Rv ATCC 27294 at 25 ug/ml after 7 days by microplate Alamar blue assay relative to control; type: functional; conditions: H37Rv ATCC 27294, 168 h; outline: as §1
[5] = tested on: Mycobacterium tuberculosis; experiment: Antimycobacterial activity against Mycobacterium tuberculosis H37Rv ATCC 27294 at 0.79 ug/ml after 7 days by microplate Alamar blue assay relative to control; type: functional; conditions: H37Rv ATCC 27294, 168 h; outline: as §1
[6] = tested on: Mycobacterium tuberculosis; experiment: Antimycobacterial activity against Mycobacterium tuberculosis H37Rv ATCC 27294 after 7 days by microplate Alamar blue assay; type: functional, organism-based; conditions: H37Rv ATCC 27294, 168 h; outline: as §1
[7] = tested on: Mycobacterium tuberculosis; experiment: Antimycobacterial activity against Mycobacterium tuberculosis H37Rv ATCC 27294 at 12.5 ug/ml after 7 days by microplate Alamar blue assay relative to control; type: functional; conditions: H37Rv ATCC 27294, 168 h; outline: as §1
[8] = tested on: Mycobacterium tuberculosis; experiment: Antimycobacterial activity against Mycobacterium tuberculosis H37Rv ATCC 27294 at 0.63 ug/ml after 7 days by microplate Alamar blue assay relative to control; type: functional; conditions: H37Rv ATCC 27294, 168 h; outline: as §1
[9] = tested on: Mycobacterium tuberculosis; experiment: Antimycobacterial activity against Mycobacterium tuberculosis H37Rv ATCC 27294 at 0.31 ug/ml after 7 days by microplate Alamar blue assay relative to control; type: functional; conditions: H37Rv ATCC 27294, 168 h; outline: as §1
[10] = tested on: Mycobacterium tuberculosis; experiment: Antimycobacterial activity against Mycobacterium tuberculosis H37Rv ATCC 27294 at 1.25 to 5 ug/ml after 7 days by microplate Alamar blue assay relative to control; type: functional; outline: as §1
[11] = tested on: Mycobacterium tuberculosis; experiment: Antimycobacterial activity against Mycobacterium tuberculosis H37Rv SRI 1345 infected in mouse J774A1 cells assessed as reduction in bacterial growth at 1 ug/ml after 7 days relative to control; type: functional, J774.A1
Outline: (§2)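 Murine J774 macrophages grown in RPMI 1640 with L-glutamine and FBS at 37 °C, 5% CO2. Plated at 2.0 × 10^5 in 10% FBS, switched to 1% FBS next day. Infected 24 h later at MOI 5 for 4 h, washed, then drug added. At 0 and 7 days, cells lysed with SDS, DNase-treated and plated on 7H10 agar for CFU. Duplicates; read-out is log reduction from day 0 to day 7.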

[12] = tested on: Mycobacterium tuberculosis; experiment: Antimycobacterial activity against Mycobacterium tuberculosis H37Rv SRI 1345 incubated for 7 days under anaerobic condition measured after 7 days of recovery under gaseous condition by low oxygen recovery assay; type: functional
[13] = Cytotoxicity against mouse J774A1 cells assessed as cell viability at 0.1 ug/ml after 7 days by MTT assay relative to control; type: cell-based, J774.A1; conditions: read-out: Activity
Outline: (§3)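 Uninfected murine J774 macrophages grown in RPMI 1640 with L-glutamine and FBS at 37 °C, 5% CO2. Cells seeded at 2.0 × 10^5 per well in 10% FBS, then switched to 1% FBS overnight. Run in parallel with the 7-day infection assay. […] Read out by MTT as percent viability.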

[14] = tested on: Mycobacterium tuberculosis; experiment: Antimycobacterial activity against Mycobacterium tuberculosis H37Rv ATCC 27294 at 0.02 ug/ml after 7 days by microplate Alamar blue assay relative to control; type: functional; conditions: H37Rv ATCC 27294, 168 h; outline: as §1
[15] = tested on: Mycobacterium tuberculosis; experiment: Antimycobacterial activity against Mycobacterium tuberculosis H37Rv SRI 1345 at MIC after 7 days by broth microdilution assay relative to control; type: functional
[16] = Cytotoxicity against mouse J774A1 cells assessed as cell viability at 1 ug/ml after 7 days by MTT assay relative to control; type: cell-based, J774.A1; conditions: read-out: Activity; outline: as §3
[17] = tested on: Mycobacterium tuberculosis; experiment: Antimycobacterial activity against Mycobacterium tuberculosis H37Rv SRI 1345 infected in mouse J774A1 cells assessed as reduction in bacterial growth at 0.01 ug/ml after 7 days relative to control; type: functional, J774.A1; outline: as §2
[18] = tested on: Mycobacterium tuberculosis; experiment: […] activity against Mycobacterium tuberculosis H37Rv SRI 1345 after 16 to 21 days; type: functional; conditions: read-out: MBC99.9
Outline: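 MBC, done after MIC testing in H37Rv SRI 1345: diluted aliquots from wells without macroscopic growth are plated on Middlebrook 7H10 agar and incubated 16–21 days at 37 °C. CFUs are counted. MBC is the lowest concentration giving 99.9% kill; rejection value is ≥40 colonies.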

[19] = Cytotoxicity against mouse J774A1 cells assessed as cell viability at 0.01 ug/ml after 7 days by MTT assay relative to control; type: cell-based, J774.A1; conditions: read-out: Activity; outline: as §3
[20] = tested on: Mycobacterium tuberculosis; experiment: Antimycobacterial activity against Mycobacterium tuberculosis H37Rv SRI 1345 after 7 days by broth microdilution assay; type: functional; conditions: H37Rv SRI 1345, 168 h
[21] = tested on: Mycobacterium tuberculosis; experiment: Antimycobacterial activity against Mycobacterium tuberculosis H37Rv SRI 1345 infected in mouse J774A1 cells assessed as reduction in bacterial growth at 0.1 ug/ml after 7 days relative to control; type: functional, J774.A1; outline: as §2
[22] = tested on: Mycobacterium tuberculosis; experiment: Antimycobacterial activity against Mycobacterium tuberculosis H37Rv ATCC 27294 at 3.13 ug/ml after 7 days by microplate Alamar blue assay relative to control; type: functional; conditions: H37Rv ATCC 27294, 168 h; outline: as §1
[23] = tested on: Mycobacterium tuberculosis; experiment: Antimycobacterial activity against Mycobacterium tuberculosis H37Rv ATCC 27294 at 6.5 ug/ml after 7 days by microplate Alamar blue assay relative to control; type: functional; conditions: H37Rv ATCC 27294, 168 h; outline: as §1
[24] = tested on: Mycobacterium tuberculosis; experiment: Antimycobacterial activity against Mycobacterium tuberculosis H37Rv ATCC 27294 at 1.56 ug/ml after 7 days by microplate Alamar blue assay relative to control; type: functional; conditions: H37Rv ATCC 27294, 168 h; outline: as §1

Compound `CCOC(=O)c1cc(C#N)n2ccc(-c3ccncc3)cc12` has an inhibition at 100 µg/mL [1] of 97.2%, an MIC90 [2] of over 100 µM and an inhibition at 50 µg/mL [3] of 84.9%. It also gave an inhibition at 25 µg/mL [4] of 21.5%, an inhibition at 0.79 µg/mL [5] of 8.6% and an IC50 [6] of 33.4 µg/mL (≈ 114 µM). It also gave an IC90 [6] of 59.5 µg/mL (≈ 204 µM) and an inhibition at 12.5 µg/mL [7] of 15.3%.
In the case of `NNC(=O)c1ccncc1` [ISONIAZID], the MIC90 [2] is reported as 0.31 µM (≈ 0.0425 µg/mL), the inhibition at 0.63 µg/mL [8] is reported as 93.9% and the inhibition at 0.31 µg/mL [9] is reported as 92.9%. For the same compound, the “inhibition (INH)” value [10] was 94%, the IC50 [6] was 0.18 µg/mL (≈ 1.31 µM) and the IC90 [6] was 0.29 µg/mL (≈ 2.11 µM).
With `CO[C@H]1/C=C/O[C@@]2(C)Oc3c(C)c(O)c4c(O)c(c(/C=N/N5CCN(C)CC5)c(O)c4c3C2=O)NC(=O)/C(C)=C\C=C\[C@H](C)[C@H](O)[C@@H](C)[C@@H](O)[C@@H](C)[C@H](OC(C)=O)[C@@H]1C` [RIFAMPIN] the MIC90 [2] was 0.04 µM (≈ 0.0329 µg/mL), the “fold change (FC)” value [11] was 1.49 and the INH [12] was 0.13 µg/mL. The viability at 168 h, 0.1 ug/ml [13] was 93%, the inhibition at 0.02 µg/mL [14] was 61.2% and the “inhibition (INH)” value [15] was 63%. For the same compound, the viability at 168 h, 1 ug/ml [16] was 85%, the “fold change (FC)” value [17] was 0.98 and the MBC [18] was 1.56 µg/mL (≈ 1.9 µM). The viability at 168 h, 0.01 ug/ml [19] was 94%, the IC50 [6] was 0.02 µg/mL (≈ 0.0243 µM) and the IC90 [6] was 0.02 µg/mL (≈ 0.0243 µM). The MIC [20] was 0.049 µg/mL (≈ 0.0595 µM) and the “fold change (FC)” value [21] was 0.81.
`CCOC(=O)c1cc(C(=O)c2ccccc2)n2ccc(-c3ccncc3)cc12` showed an inhibition at 100 µg/mL [1] of -8.6%, an MIC90 [2] of over 100 µM and an inhibition at 3.13 µg/mL [22] of 3.9%. For the same compound, the IC50 [6] was over 100 µg/mL, the IC90 [6] was over 100 µg/mL and the inhibition at 6.5 µg/mL [23] was 0.2%. The inhibition at 1.56 µg/mL [24] was 3%.
With `CCc1nc(N)nc(N)c1-c1ccc(Cl)cc1` [PYRIMETHAMINE] the inhibition at 100 µg/mL [1] was 95.6%, the MIC90 [2] was 100 µM (≈ 24.9 µg/mL) and the inhibition at 50 µg/mL [3] was 69.7%. For the same compound, the inhibition at 25 µg/mL [4] was 26.7%, the IC50 [6] was 37.4 µg/mL (≈ 150 µM) and the IC90 [6] was 75 µg/mL (≈ 301 µM).

Source: ChEMBL document CHEMBL3120161, “Antimycobacterial activity of nitrogen heterocycles derivatives: bipyridine derivatives. Part III” (Eur J Med Chem, 2014)
